Screening data (PubChem)
Sampled rows, rich in hits. Any-hit rate of the full collection: about 1.7%.
procasp7 counter: procaspase-7 activators, primary screen, counter-screen for procaspase-3 activator project, biochemical, absorbance, HTS, human | recombinant procaspase-7, Ac-DEVD-pNA absorbance 405 nm; D23A/D198A/D206A triple mutant, cannot self-cleave; scale: DMSO 0, 5 µM enzyme 100 | activation, % at 8.5 µM | 330,000 compounds, 0.093% hits;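 active = percent activation above the screen-wide mean plus 3 SD, cut at about 25% in these data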
Target sequence (P55210 whole entry D23A/D198A/D206A): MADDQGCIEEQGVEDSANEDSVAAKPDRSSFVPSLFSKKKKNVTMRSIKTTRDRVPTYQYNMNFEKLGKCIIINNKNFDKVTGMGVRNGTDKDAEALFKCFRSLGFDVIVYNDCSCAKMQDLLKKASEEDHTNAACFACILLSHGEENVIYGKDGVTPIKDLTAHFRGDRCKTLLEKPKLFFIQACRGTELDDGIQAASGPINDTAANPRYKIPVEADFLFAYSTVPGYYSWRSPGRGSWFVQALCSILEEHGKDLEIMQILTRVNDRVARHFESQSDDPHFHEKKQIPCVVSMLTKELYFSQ
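Detection: p-Nitroaniline absorbance at 405 nm, read at 0 and 120 min; system: Uncleavable procaspase-7 mutant enzyme; evaluation: % activation from two-timepoint absorbance difference, scaled to controls; times: 1 h enzyme–compound preincubation and 2 h substrate reaction, both 25 °C; buffer or medium: Zinc-free HEPES pH 7.4 with 300 mM NaCl, 0.01% Triton X-100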
PolyA inh: polyadenylation inhibitors in yeast reporter cells, primary screen, luminescence, S. cerevisiae; S. cerevisiae SKY197-pL101 polyadenylation reporter, beta-gal luminescence; efflux-impaired pdr1/pdr3 knockout yeast; score 100 = 6 SD above DMSO; activity score, % at 12 µM; 300,000 compounds, 0.02% hits; AID 1875, 2009;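 active = lowest replicate activity score at least 50, where 100 means six control SD above control mean; inconclusive = lowest score under 50 but half or more replicates reach 50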;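 note: yeast exposed to compound for 9 h at 30 °C; higher score means more reporter readthrough which indicates perturbed polyadenylation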
IMP-1 inh: IMP-1 metallo-beta-lactamase inhibitors, primary screen, biochemical, epi-absorbance readout, Pseudomonas aeruginosa enzyme. metallo-beta-lactamase IMP-1 (Pseudomonas aeruginosa). purified IMP-1, nitrocefin hydrolysis, epi-absorbance fluorescence. inhibition, % at 5.6 µM. 290,000 compounds, 0.45% hits. AID 1556, 2009;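 active = inhibition above the mean plus 3 SD of all compounds in the same screening run, cut at about 4.5% in these data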;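 note: 0% = IMP-1 with DMSO and 100% = DMSO wells lacking enzyme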
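Test system: recombinant IMP-1 enzyme, purified / Medium: HEPES buffer pH 7.1 with ZnSO4 and Brij 35 / Doses: single dose, 5.6 µM / Times: 25 °C, 15 min preincubation, 25 min reaction / Detection: Epi-absorbance via hydrolysed-nitrocefin quenching of white-plate fluorescence, 480/530 nm, EDTA stop / Evaluation: percent inhibition from optical density relative to buffer-blank wells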
Neddylation inh: inhibitors of cullin neddylation, primary screen, biochemical, TR-FRET, uHTS, NAE and Ubc12; NEDD8-conjugating enzyme Ubc12 (Homo sapiens) + NEDD8-activating enzyme E1 regulatory …; 360,000 compounds, 0.58% hits; calls only at 25 µM; AID 651699, 2012; in the data active = inhibition above about 36%
proCasp3 act: activators of human procaspase-3 D3A mutant, primary screen, biochemical, absorbance, PC-3 D3A mutant, single concentration; Caspase-3 (Homo sapiens), P42574; recombinant procaspase-3 D3A, Ac-DEVD-pNA absorbance 405 nm; activation, % at 8.5 µM; 330,000 compounds, 0.11% hits; AID 463141, 2010;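 active = activation above the mean of all tested compounds plus 3 SD, cut at about 21% in these data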;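 note: 0% = DMSO alone and 100% = DMSO wells spiked with extra 5 µM PC-3 D3A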
Target sequence (P42574 whole entry D9A/D28A/D175A): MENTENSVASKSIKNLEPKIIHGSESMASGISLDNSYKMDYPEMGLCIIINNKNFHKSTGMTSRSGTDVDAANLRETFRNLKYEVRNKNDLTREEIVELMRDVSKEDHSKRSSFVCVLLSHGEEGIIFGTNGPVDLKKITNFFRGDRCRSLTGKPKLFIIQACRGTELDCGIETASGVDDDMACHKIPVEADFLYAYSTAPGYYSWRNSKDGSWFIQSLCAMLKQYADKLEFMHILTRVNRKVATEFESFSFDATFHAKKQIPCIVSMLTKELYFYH
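Assay system: Autoprocessing-dead procaspase-3 D3A mutant enzyme; also added: Ac-DEVD-pNA; doses: one concentration, 8.5 µM nominal, 0.8% DMSO; times: 1 h compound preincubation, 2 h substrate hydrolysis at 25 °C; technique: 405 nm absorbance of p-nitroaniline, reads at 0 and 120 min; measure: % activation between DMSO and enzyme-spiked controls; repeats: single replicate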
VIM-2 inh: VIM-2 metallo-beta-lactamase inhibitors, primary screen, biochemical, epi-absorbance readout, Pseudomonas aeruginosa enzyme; purified VIM-2, nitrocefin hydrolysis, epi-absorbance fluorescence; inhibition, % at 5.6 µM; 290,000 compounds, 0.89% hits;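 active = inhibition above the mean of all tested compounds plus 3 SD, cutoff set per screening run, cut at about 7.5% in these data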;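 note: red hydrolysis product quenches plate fluorescence so inhibitors raise well fluorescence; 0% = enzyme with DMSO and 100% = DMSO without enzyme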
An asterisk follows results filed as active; i = inactive; ? = inconclusive; · = no result shown; + = active, no number; ! = not active in a repeat.

SMILES	procasp7 counter	PolyA inh	IMP-1 inh	Neddylation inh	proCasp3 act	VIM-2 inh
CN(Cc1nccn1C)C(=O)c1cc(COc2ccc3ncccc3c2)on1	9	8	-3	i	6	10.0*
CCOC(=O)c1c(NC(=O)CN2CCCCC2)sc(CN(C)C)c1-c1ccccc1	4	-7	-2	i	2	-2
S=c1[nH]nc(-c2ccc(Cl)cc2)n1-c1ccc2c(c1)OCCO2	-21	6	-3	i	-13	3
Cc1nc2c(O)c3c(c(O)c2nc1C)C1C=CC3CC1	·	·	·	i	·	·
Oc1c(C=Nc2cccc3cccnc23)sc2ccccc12	-15	-88	-2	·	-9	9.7*
Fc1ccccc1-c1nnc2ccc3ccccc3n12	2	8	4.8*	i	4	-2
Cn1c(SCC(=O)n2c3c(c4ccccc42)CCCC3)nnc1-c1ccccc1	-2	-17	1	i	-4	8.7*
Cc1nc(N2CCN(C(=O)c3ccc(Cl)cc3)CC2)c(C#N)c2c1COC(C)(C)C2	4	-5	-2	+	-5	1
COCCCn1c(C(=O)NCCN2CCOCC2)cc2c(=O)n3cccc(C)c3nc21	-7	12	0	·	-3	9.4*
Cc1cc2oc(=O)c(CC(=O)O)c(C)c2c2occ(C(C)(C)C)c12	5	2	4	·	-7	11*
CCSc1nc(N)c2c3c(sc2n1)CN(C)CC3	-3	1	0	·	5	8.5*
O=S(=O)(c1ccc(OCC(O)CNCc2ccco2)c(Cl)c1)N1CCOCC1 (stereo unspecified)	1	17	-2	i	9	-2
Brc1ccc(-c2csc(N3CCc4ccccc4C3)n2)cc1	5	-9	0	i	-1	1
CCCCCCNC(=O)c1c(O)c2cccc3c2n(c1=O)CCC3	9	5	-3	i	2	-3
CCC(C)NC(=O)c1cc(Cl)c(NC(=O)C2=C(C)OCCS2)cc1OC (stereo unspecified)	-6	-25	-1	i	8	1
CC1(C)CC(=O)C2=C(C1)OC(N)=C(C#N)C2CCc1ccccc1 (stereo unspecified)	-11	·	4.7*	i	-1	1
Cn1c(C(=O)NCCN2CCOCC2)cc2c(=O)n(C)c3ccccc3c21	2	-12	-3	i	8	13*
CCOC(=O)c1c(-c2ccccc2)oc2ccc(OCC(O)CN(C)C)cc12 (stereo unspecified)	8	-3	-3	·	11	8.9*
COc1ccc(Cl)cc1Nc1cc(C)nc2nc(C)nn12	5	4	-3	i	7	10.0*
COc1ccc(CNc2ncnc3sccc23)cc1OC	-5	12	-4	i	5	1
CCCCCCCCCCCC(=O)N/N=C/c1ccco1	14	82*	-2	i	4	-1
CCOC(=O)N1CCN(C(=O)c2cc3c(=O)n(C)c4ccccc4c3n2C)CC1	2	-4	-4	i	11	4
C/C(=N\N=C1\NC(=O)C(CC(=O)Nc2ccc(C)c(Cl)c2)S1)C(C)C (stereo unspecified)	0	-3	-1	i	-3	-4
Cc1ccc(-c2nnc(SCC(=O)n3c4c(c5ccccc53)CCCC4)o2)cc1	5	16	1	·	2	-1
Nc1ccc(Br)c2c1C(=O)c1ccccc1C2=O	-9	-31	-3	·	4	10*
SMILES	procasp7 counter	PolyA inh	IMP-1 inh	Neddylation inh	proCasp3 act	VIM-2 inh
COc1cc(Br)c(CNc2cc(C)ccc2C)cc1OC	-3	-2	4.7*	i	1	-2
Cc1cccn2c(=O)c3cc(C(=O)NCCN4CCOCC4)c(=N)n(CCCN4CCOCC4)c3nc12	-10	4	-3	·	-8	2
C/C(=N\NC(=O)c1ccccc1)c1nc2ccccc2n1C	-8	3	-3	i	3	0
CC(C)Oc1ccc(C(=O)N/N=C/c2ccc(-c3ccc(S(=O)(=O)Nc4ncccn4)cc3)o2)cc1	-1	-1	-4	+	-2	-6
Cc1ccc(N=Cc2c(C)[nH]n(-c3nc4ccccc4[nH]3)c2=O)cc1	-9	1	5.0*	i	-5	-1
COc1ccc(CNc2cc(C)ccc2C)c(OC)c1OC	7	-13	-5	i	3	-6
CS(=O)(=O)N1CCC(CO)(Cc2ccccc2C(F)(F)F)CC1	8	-16	-1	i	-12	0
Cc1ccccc1NC(=S)Nc1cccc2cnccc12	-15	13	-4	i	-4	8.0*
COc1ccc(C2C(C(=O)c3cccs3)=C(O)C(=O)N2c2cccc(C)n2)cc1 (stereo unspecified)	-38	0	-4	i	-54	-1
Clc1cccc(CSc2nnc([C@@H]3CCCN3)o2)c1	-2	-2	2	i	0	2
CC(C)c1ccc(-c2nnc(N)s2)cc1	-4	-18	-6	i	2	-1
Cc1nnc(SCC(=O)n2c3c(c4ccccc42)CCCC3)s1	3	-36	-1	i	6	9.8*
CCCN(CCC)C(=O)CC(c1ccccc1)C1CCOC(C)(C)C1 (stereo unspecified)	4	3	-2	i	0	-4
N#CNC(=Nc1cccc(F)c1)SCc1ccccc1	10	-29	-1	i	8	-2
Cc1cccn2c(=O)c3cc(S(=O)(=O)c4ccccc4)c(=N)n(Cc4cccnc4)c3nc12	-11	-11	-2	i	-14	10*
O=C(C1CCN(c2ncnc3c2sc2cccc(F)c23)CC1)N1CCOCC1	3	-11	-2	i	1	11*
C=CCNc1nc(NC(C)(C)CO)nc(OCC)n1	3	-12	28*	i	0	-5
O=C(NC(Cc1c[nH]c2ccccc12)C(=O)OCC(=O)c1cccc2ccccc12)c1cccs1 (stereo unspecified)	2	4	-3	i	-5	-2
Cc1ccc(S(=O)(=O)N2CCCC(C(=O)NCc3ccc4c(c3)OCO4)C2)cc1 (stereo unspecified)	5	-4	-2	i	0	-3
